GPR7 antag: human neuropeptides B/W receptor 1 antagonism | GPR7-expressing cells, fluorescence antagonist assay | inhibition, % at 4.4 µM | P48145 | 290,000 compounds, 1.1% hits; in the data active means inhibition above about 16%, passing the limit was not always enough;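 further: cells stimulated with the agonist NPW; 0% = agonist with vehicle and 100% = vehicle without agonist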
LANA-H2A inh: blocks KSHV LANA binding to histone H2A/H2B; Q9QR71; cell-free LANA-H2A/H2B peptide, fluorescence polarization; inhibition, % (test concentration not listed); 320,000 compounds, 0.6% hits; AID 2629; in the data active means inhibition mostly above about 10%, no sharp cut-off; inactive means mostly below about 6.7%
Target sequence (Q9QR71 whole entry, looked up): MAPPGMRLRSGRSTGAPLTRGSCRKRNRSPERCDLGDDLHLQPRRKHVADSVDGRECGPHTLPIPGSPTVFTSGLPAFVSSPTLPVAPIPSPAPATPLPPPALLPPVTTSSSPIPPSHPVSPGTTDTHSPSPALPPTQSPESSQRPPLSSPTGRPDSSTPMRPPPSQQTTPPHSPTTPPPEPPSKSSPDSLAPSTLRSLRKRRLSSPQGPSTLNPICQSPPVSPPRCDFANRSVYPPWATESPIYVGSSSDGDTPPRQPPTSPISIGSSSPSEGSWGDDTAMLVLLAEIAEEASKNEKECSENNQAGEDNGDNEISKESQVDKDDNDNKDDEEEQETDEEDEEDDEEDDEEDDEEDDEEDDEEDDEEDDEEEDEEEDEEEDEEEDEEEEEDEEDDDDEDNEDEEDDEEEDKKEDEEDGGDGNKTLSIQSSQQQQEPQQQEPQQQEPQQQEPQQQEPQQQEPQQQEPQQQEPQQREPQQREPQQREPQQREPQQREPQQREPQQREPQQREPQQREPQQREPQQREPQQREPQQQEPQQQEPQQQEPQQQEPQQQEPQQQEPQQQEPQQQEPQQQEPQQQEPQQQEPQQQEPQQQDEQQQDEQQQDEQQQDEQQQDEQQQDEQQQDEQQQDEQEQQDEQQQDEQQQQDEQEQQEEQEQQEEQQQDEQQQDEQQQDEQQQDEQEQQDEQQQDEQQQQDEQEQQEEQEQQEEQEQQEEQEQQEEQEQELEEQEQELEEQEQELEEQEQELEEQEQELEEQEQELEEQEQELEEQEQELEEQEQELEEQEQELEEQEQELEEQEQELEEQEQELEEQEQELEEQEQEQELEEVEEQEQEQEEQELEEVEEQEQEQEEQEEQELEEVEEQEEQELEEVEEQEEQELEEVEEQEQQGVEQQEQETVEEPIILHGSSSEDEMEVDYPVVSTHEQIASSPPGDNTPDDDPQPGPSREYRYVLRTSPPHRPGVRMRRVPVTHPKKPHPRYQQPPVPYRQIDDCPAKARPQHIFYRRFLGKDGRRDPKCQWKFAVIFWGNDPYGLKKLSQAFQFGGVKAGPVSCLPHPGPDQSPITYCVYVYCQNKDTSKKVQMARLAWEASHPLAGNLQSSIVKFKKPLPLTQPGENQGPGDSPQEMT
TAAR1 antagonist: antagonists of human TAAR1 | Q96RJ0 | CHO RD-HGA16 TAAR1, Fluo-8 calcium fluorescence, antagonist | inhibition, % at 3 µM | 360,000 compounds, 1.5% hits;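 active means inhibition above a per-plate cutoff, the mean inhibition of test compounds on that plate plus 3 SD, cut at about 49% in these data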;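 further: 0% = DMSO plus EC80 beta-PEA response and 100% = DMSO alone without agonist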
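Material: RD-HGA16 CHO cells with stable hTAAR1 and Gα16; Dosing: single nominal final test compound concentration of 3 µM; Schedule: seeding 17-24 h prior, 75-min 37 °C, 30-min RT dye loading; Detection: kinetic Fluo-8 calcium fluorescence measurement; Measure: % inhibition from peak post-agonist over basal fluorescence ratio; Benchmarks: vehicle and agonist controls.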
TRPN1 ag: zebrafish TRPN1 (NompC) channel agonism; HEK293 zebrafish TRPN1-YFP, Fluo-8 calcium fluorescence; 100% = response to 87 µM carbachol; 220,000 compounds, 0.18% hits; activation, % at 3 µM;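 active means activation above its plate's cutoff, the mean activation of test wells on that plate plus 3 SD, cut at about 19% in these data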;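 further: 0% = DMSO alone and 100% = 87 µM carbachol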
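Material: zebrafish TRPN1-YFP in HEK293 cells; Doses: single test compound dose, 3 µM nominal, 0.3% DMSO; Timing: dye loading 1 h at 37 °C, then 30 min room temperature; Technique: intracellular calcium fluorescence with Fluo-8; Benchmarks: high carbachol 87 µM, low DMSO alone.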
TRPML3 agonist: activates the human TRPML3 channel; Q8TDD5; HEK293 TRPML3-YFP, Fluo-8 calcium fluorescence; 100% = the carbachol control signal; activation, % at 3 µM; 220,000 compounds, 0.29% hits;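 active means activation above its plate's cutoff, the mean activation of the plate's test wells plus 3 SD, cut at about 12% in these data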;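 further: 0% = DMSO only wells and 100% = carbachol wells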
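system = HEK293 cells stably carrying human TRPML3-YFP | doses = one concentration, 3 µM nominal, 0.3% DMSO | timing = dye loading 1 h 37 °C then 30 min ambient, 125 s read | detection = Fluo-8 calcium dye fluorescence, ex 470-495, em 515-575 nm | benchmarks = high control carbachol 87 µM, low control DMSO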
TAAR1 agonist: human TAAR1 agonism; Q96RJ0; 360,000 compounds, 0.99% hits; CHO RD-HGA16 TAAR1, Fluo-8 calcium fluorescence; vehicle wells 0%, saturating PEA agonist 100%; activation, % at 3 µM;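 active means activation above the mean activation of all test compounds in the run plus 3 SD, cut at about 38% in these data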
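Repeats: no replicates (n 1) | Material: CHO-derived RD-HGA16 cells with stable Gα16 and human TAAR1 | Technique: Kinetic Fluo-8 calcium fluorescence | Schedule: 17-24 h seeding, 75 min 37 °C dye, 30 min RT | Evaluation: % activation from peak over basal fluorescence ratio, DMSO-to-PEA scaled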
GPR7 antag conf: confirmation of human GPR7 antagonists. 2,400 compounds, 52% hits. GPR7-expressing cells, calcium fluorescence antagonist mode. shares compounds with GPR7 antag. inhibition, % at 4.4 µM; in the data active means inhibition above about 24%;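 further: stimulated with the GPR7 agonist NPW; 0% = agonist plus vehicle and 100% = vehicle alone without agonist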
MCHR1 antag: MCHR1 (human) antagonism in GPR7 counter-screen; AID 2148; shares compounds with GPR7 antag; inhibition, % at 4.4 µM; MCHR1-expressing cells, fluorescence antagonist assay; 2,400 compounds, 62% hits;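 further: 0% = vehicle with agonist and 100% = vehicle without agonist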
nonsel antag count: nonselective antagonist in TAAR1 antagonist counter-screen; AID 651780; shares compounds with TAAR1 antagonist; 2,400 compounds, 77% hits; counterscreen cell line, calcium fluorescence, antagonist mode; inhibition, % at 3 µM;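 further: CHO-Ga16 host cells stimulated with ATP at an EC80 level; 0% = agonist EC80 plus vehicle and 100% = vehicle without agonist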
TAAR1 antag conf: human TAAR1 antagonism, confirmed | 2,400 compounds, 40% hits | inhibition, % at 3 µM | shares compounds with TAAR1 antagonist | AID 651785 | TAAR1-expressing cells, fluorescence antagonist read-out; in the data active means inhibition above about 49%;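 further: CHO-Ga16 host cells challenged with agonist PEA near its EC80; 0% = agonist at EC80 plus vehicle and 100% = vehicle with no agonist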
Ga16 ag counter-1: nonselective Ga16 agonist in TAAR1 antagonist counter-screen | activation, % at 3 µM | shares compounds with TAAR1 antagonist | 2,400 compounds, 18% hits | AID 651953 | Ga16-expressing cells, calcium fluorescence, agonist counterscreen; in the data active means activation above about 12%;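 further: 0% = vehicle wells and 100% = saturating stimulus response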
TAAR1 ag counter: counter-screen for human TAAR1 antagonists: TAAR1 agonists | shares compounds with TAAR1 antagonist | hTAAR1 cell line, fluorescence activation, agonist mode | activation, % at 3 µM | 2,400 compounds, 2% hits | AID 651955; in the data active means activation above about 37%;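 further: CHO cells stably expressing TAAR1 with calcium dye readout; 0% = DMSO vehicle and 100% = full agonist response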
TAAR1 ag conf: confirmation of human TAAR1 agonists. shares compounds with TAAR1 agonist. CHO RD-HGA16 TAAR1, Fluo-8 calcium fluorescence; scaled: DMSO 0%, maximal phenethylamine 100%. activation, % at 3 µM. 2,400 compounds, 82% hits. AID 651783;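 active means activation above a cutoff set at the run's mean compound activation plus 3 SD, cut at about 39% in these data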
Ga16 ag counter-2: counter-screen for TAAR1 agonists: nonselective agonists in parental cells. shares compounds with TAAR1 agonist. activation, % at 3 µM. AID 651787. CHO-Ga16 parental, Fluo-8 calcium fluorescence; normalized to maximal ATP response, DMSO zero. 2,400 compounds, 50% hits;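 active means activation above the run cutoff, the mean activation over all tested wells plus 3 SD, cut at about 12% in these data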;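 further: 0% = DMSO wells and 100% = maximal ATP response on the peak over basal ratio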
TAAR1 desensitize: human TAAR1 agonist that also desensitizes the receptor. shares compounds with TAAR1 agonist. CHO RD-HGA16 hTAAR1, Fluo-8 calcium, beta-PEA response inhibition. inhibition, % at 3 µM. 2,400 compounds, 46% hits;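 active means inhibition above the run cutoff, the mean inhibition of all test compounds plus 3 SD, cut at about 49% in these data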;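 further: beta-PEA stimulus applied at its EC80; loss of beta-PEA calcium signal after compound pretreatment read as receptor desensitization; 0% = DMSO with beta-PEA at EC80 and 100% = DMSO alone without agonist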
Ga16 antag count: nonselective Ga16 antagonism, counter-screen; CHO-Ga16 ATP-induced calcium, Fluo-8 fluorescence; AID 651952; shares compounds with TAAR1 agonist; 2,400 compounds, 39% hits; inhibition, % at 3 µM;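 active means inhibition above the plate's mean compound inhibition plus 3 SD, computed per plate, cut at about 22% in these data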;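 further: 0% = EC80 ATP with DMSO and 100% = DMSO wells without ATP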
Starred values were filed as active, the others as inactive; nt = no result given. A selection: hits, their analogues and other compounds. The true share with any hit is near 3.4%. Unless noted, no stated cut-off is given here; in the data, active means inhibition above about 22%; inactive means the rest.

SMILES | GPR7 antag | LANA-H2A inh | TAAR1 antagonist | TRPN1 ag | TRPML3 agonist | TAAR1 agonist | GPR7 antag conf | MCHR1 antag | TAAR1 ag conf | Ga16 ag counter-2 | TAAR1 desensitize | Ga16 antag count | others
Cc1ccc(NS(=O)(=O)c2ccc(C(=O)NCc3ccccn3)cc2)cc1 | 30* | 1 | 48 | nt | nt | 96* | 44* | 33* | 110* | 60* | 54* | 31*
CCN(C[C@H]1N[C@@](C)(C(=O)OC)[C@H]2C(=O)N(C)C(=O)[C@@H]12)C(=O)COc1ccccc1 | nt | nt | -13 | nt | nt | 1 | nt | nt | nt | nt | nt | nt
COC(=O)C1=C(C)N(Cc2ccc(Br)cc2)C(=S)NC1c1cccc(OC)c1 (stereo not given) | nt | nt | 33 | nt | nt | 0 | nt | nt | nt | nt | nt | nt
O=C(N[C@H](C(=O)N1CCC[C@H]1C(=O)NCCc1ccccc1Cl)c1ccccc1)c1cccs1 | nt | nt | nt | nt | nt | nt | nt | nt | nt | 5 | nt | 10
Cc1ccccc1CN1C[C@@H]2C[C@@H](c3cn[nH]c3-c3ccc(F)cc3)N3CCC[C@@]23C1=O | nt | -3 | 21 | 2 | 1 | 24 | nt | 14 | nt | nt | nt | nt
O=C(CN1CCCCCC1)Nc1ccc(F)c(F)c1 | -1 | -5 | -23 | 0 | 1 | 7 | nt | nt | nt | nt | nt | nt
Cc1ccccc1CSCCNC(=O)CSCc1ccc([N+](=O)[O-])cc1 | 10 | 0 | 12 | -1 | -1 | 13 | nt | nt | nt | nt | nt | nt
CCOc1ccc(S(=O)(=O)N(CC(=O)NCc2cccnc2)c2ccc(F)cc2)cc1 | -13 | 1 | 65* | nt | nt | 20 | nt | nt | nt | nt | nt | nt | nonsel antag count=29*;TAAR1 antag conf=49*;Ga16 ag counter-1=13*;TAAR1 ag counter=16
Cc1n[nH]c(C)c1N1C(=O)c2cccc3c(N4CCCCCC4)ccc(c23)C1=O | 52* | 65* | 82* | 125* | 86* | 148* | 41* | 56* | 88* | 119* | 74* | 82*
CC(=O)Nc1cccc(N/C(N)=N/c2nc(C)cc(C)n2)c1 | -3 | 5 | -3 | 1 | 1 | 1 | nt | nt | nt | nt | nt | nt
O=C(CSc1ccc(F)cc1)Nc1ccc2c(c1)C(=O)NC2=O | 25* | 0 | 28 | nt | nt | 2 | 36* | 43* | nt | nt | nt | nt
Nc1c(C(=O)c2ccccc2)sc(Nc2ccccc2)c1S(=O)(=O)c1ccccc1 | 22* | 0 | -22 | 2 | 1 | 9 | -27 | -23 | nt | nt | nt | nt
O=C(Nc1ccccc1Oc1ccsc1C(=O)O)c1ccccc1 | 8 | -3 | -16 | nt | nt | 7 | nt | nt | nt | nt | nt | nt

Screening results deposited in PubChem BioAssay by several laboratories.
